The target in series [1] is T1, Glucagon receptor (Homo sapiens, UniProt P47871). The series is described as follows: Percent inhibition of glucagon induced cAMP accumulation in human glucagon receptor transfected CHO cells at a compound concentration of 10 uM. Type of series: functional, cell-based. In a few lines: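 Functional antagonism in CHO cells transfected with human glucagon receptor. Read-out is inhibition of glucagon-induced cAMP accumulation. Reported as IC50, or as percent inhibition at 10 µM compound. Mean of at least two experiments, SD <50% of mean.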
(In general: Changes in cAMP serve as a functional read-out for many G protein-coupled receptors.)

Series [2] has as its target T1, Glucagon receptor. The series is described as follows: Inhibitory concentration towards binding of [125I]glucagon to the human glucagon receptor expressed in CHO cells. Type of series: cell-based.
The target of series [3] is T1, Glucagon receptor. The series is described as follows: Inhibition of glucagon induced cAMP accumulation in human glucagon receptor transfected CHO cells. Type of series: functional, cell-based. Summed up:
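Functional antagonism in CHO cells transfected with human glucagon receptor. Read-out is inhibition of glucagon-induced cAMP accumulation. Mean of at least two experiments, SD <50% of mean.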

Series [4] can be described thus: Steady state volume distribution measured in mouse after peroral administration of 2 mg/kg. It counts as ADME, organism-based. Set-up: dose 2 mg/kg, route oral. As to conditions: in vivo, po. In a few lines: (§1)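 Mouse PK, n = 3 mice per route. Dosed both IV and PO: 1.0 mg/kg IV / 2.0 mg/kg PO for one compound, 5.0 mg/kg IV / 10.0 mg/kg PO for others. Plasma clearance, Vdss, t1/2, Cmax, dose-normalized oral AUC and F% derived.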

The nature of series [5]: Half life measured in mouse after peroral administration of 2 mg/kg. Set-up: dose 2 mg/kg, route oral. Particulars: in vivo, po. It counts as ADME, organism-based. Summed up:
as §1

A short description of series [6]: Plasma clearance measured in mouse after intravenous administration of 1 mg/kg; n = 3. It counts as ADME, organism-based. Set-up: dose 1 mg/kg, route intravenous. Particulars: in vivo. In a few lines:
as §1

Series [7] can be described thus: Maximum plasma concentration measured in mouse after intravenous administration of 1 mg/kg. Type of series: ADME, organism-based. Set-up: dose 1 mg/kg, route intravenous. In a few lines: as §1
The nature of series [8]: Plasma clearance measured in mouse after peroral administration of 2 mg/kg; n = 3. As to conditions: in vivo, po. Set-up: dose 2 mg/kg, route oral. Type of series: ADME, organism-based. Summed up:
as §1

Series [9] in a line: Maximum plasma concentration measured in mouse after peroral administration of 2 mg/kg. Type of series: ADME, organism-based. Set-up: dose 2 mg/kg, route oral. As to conditions: po. Summed up:
as §1

Series [10] in a line: Oral bioavailability in mouse (dose 2 mg/kg). Particulars: in vivo. Type of series: ADME, organism-based. Summed up:
as §1

The nature of series [11]: Bioavailability in mouse (dose 1 mg/kg i.v.). Type of series: ADME, organism-based. Particulars: in vivo, iv. In a few lines:
as §1

Series [12] in a line: Steady state volume distribution measured in mouse after intravenous administration of 1 mg/kg. It counts as ADME, organism-based. Also on record: dose 1 mg/kg, route intravenous. As to conditions: in vivo, read-out: Vdss. Summed up:
as §1

Series [13] is described as follows: Half life measured in mouse after intravenous administration of 1 mg/kg. Set-up: dose 1 mg/kg, route intravenous. Particulars: in vivo. Type of series: ADME, organism-based. In a few lines: as §1
A short description of series [14]: Maximum plasma concentration measured in mouse after oral administration of 2 mg/kg.

A word on the inhibition: it is the share of the control response that was lost under treatment. For orientation: IC50 means the point on the concentration scale where inhibition reaches its midpoint. Higher therefore signals a need for much substance. Usually half-life stands for the time needed for the level to fall by half in the phase considered. Lower therefore signals fast loss. What is called Cmax is the highest concentration seen after dosing. Broadly, the bioavailability is dose-corrected exposure relative to a reference, in per cent.

Molecules are shown by their SMILES.

T1 sequence (P47871 whole entry): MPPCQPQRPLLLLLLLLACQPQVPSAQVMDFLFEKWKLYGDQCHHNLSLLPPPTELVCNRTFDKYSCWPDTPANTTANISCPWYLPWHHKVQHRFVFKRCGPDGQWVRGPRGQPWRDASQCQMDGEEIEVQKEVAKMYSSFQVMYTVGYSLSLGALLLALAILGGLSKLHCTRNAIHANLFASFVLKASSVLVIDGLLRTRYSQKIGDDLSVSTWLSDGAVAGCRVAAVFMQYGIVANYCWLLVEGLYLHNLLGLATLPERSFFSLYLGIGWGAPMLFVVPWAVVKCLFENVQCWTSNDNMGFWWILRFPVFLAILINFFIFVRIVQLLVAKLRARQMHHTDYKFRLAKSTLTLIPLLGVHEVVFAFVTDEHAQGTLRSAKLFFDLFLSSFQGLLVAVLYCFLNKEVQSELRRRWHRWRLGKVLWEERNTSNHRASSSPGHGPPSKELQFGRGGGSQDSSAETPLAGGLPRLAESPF

Take `CCC(CC)C(=O)Nc1sc2c(c1C(N)=O)CCC(C(C)(C)CC)C2` (stereo unspecified): the inhibition on Glucagon receptor [1] was determined as 38%. The same molecule had an IC50 at Glucagon receptor [2] of 870 nM.

For `CCC(CC)C(=O)Nc1sc2c(c1C#N)CCC(N(C)Cc1ccccc1)C2` (stereo unspecified), the 50% inhibitory concentration (IC50) on Glucagon receptor [2] was 3820 nM.

As for `CCC(CC)C(=O)Nc1sc2c(c1C#N)CCC(C(C)(C)CC)C2` (stereo unspecified), the IC50 against Glucagon receptor [3] turned out to be 129 nM; on Glucagon receptor [2] it was 181 nM.

As to `CCC(CC)C(=O)Nc1sc(-c2nnc(CC(C)C)o2)c(C)c1C#N`, on Glucagon receptor [2], the IC50 came to 3210 nM.

Regarding `CCC(CC)C(=O)Nc1sc(-c2nc(Cc3ccc(Cl)cc3Cl)no2)c(C)c1C#N`, the Vdss in [4] is 8.7 L/kg. Also, the half-life in series [5] and in [13] was 5.1 h in each case. In addition, the Clp in series [6] and in series [8] was 23 mL/min/kg throughout. Besides, the IC50 came out at 34 nM on Glucagon receptor [3] and 89 nM at Glucagon receptor [2]. The maximum concentration (Cmax) in series [7] and in series [9] was 800 nM throughout. In addition, the bioavailability in series [10] and in [11] was 36% each time. In addition, the Vd in [12] was 8.7 L/kg.

For the molecule `CCC(C)(C)C1CCc2c(sc(NC(=O)c3ccc(Br)cc3)c2C#N)C1` (stereo unspecified), the IC50 at Glucagon receptor [2] is > 20000 nM.

For `CCC(CC)C(=O)Nc1sc2c(c1C#N)CCC(N(C)C1CCCc3ccccc31)C2` (single isomer, unassigned; form 2), the results for the IC50 on Glucagon receptor [3] and at Glucagon receptor [2] were 59 nM and 118 nM, respectively.

For the molecule `CCC(CC)C(=O)Nc1sc(C(=O)N(Cc2ccc(Cl)cc2Cl)C(C)C)c(C)c1C#N`, the values for the concentration for half-maximal inhibition (IC50) against Glucagon receptor [3] and on Glucagon receptor [2] were 41 nM and 153 nM, respectively.

Consider `CCC(CC)C(=O)Nc1sc2c(c1C#N)CCC(N(Cc1ccc(Cl)cc1Cl)C(C)C)C2` (stereo unspecified), for which the IC50 at Glucagon receptor [3] worked out at 59 nM; at Glucagon receptor [2], 129 nM.

As to `CCC(CC)C(=O)Nc1sc2c(c1C#N)CCC(N(C)Cc1ccc(Cl)cc1Cl)C2` (stereo unspecified), the Vdss in series [4] was 3.4 L/kg. Further, the half-life in series [5] and in series [13] was 1.9 h each time. Also, the Clp in [6] and in series [8] was 50 mL/min/kg throughout. The IC50 against Glucagon receptor [3] came to 63 nM; on Glucagon receptor [2], 92 nM. Also, the Cmax in [9] and in series [14] was 80 nM throughout. Besides, the bioavailability in series [10] and in series [11] was 9.2% throughout. In addition, the Vd in series [12] was found to be 3.4 L/kg.

`CCC(CC)C(=O)Nc1sc(-c2nc(CC(C)C)no2)c(C)c1C#N` showed a Vdss in series [4] of 16 L/kg. The half-life in series [5] and in series [13] was 2.7 h each time. The Clp in [6] and in [8] was 84 mL/min/kg in each case. Further, the results for the IC50 on Glucagon receptor [3] and at Glucagon receptor [2] were 185 nM and 368 nM, respectively. Besides, the peak concentration (Cmax) in series [7] and in series [9] was 800 nM throughout. The bioavailability in [10] and in series [11] was 39% in each case. Moreover, the Vd in series [12] was determined as 16 L/kg.

As for `CCC(CC)C(=O)Nc1sc2c(c1C#N)CCC(N(C)C1CCCc3ccccc31)C2` (single isomer, unassigned; form 1), the IC50 was 158 nM against Glucagon receptor [3] and 139 nM at Glucagon receptor [2].
